# In ChEMBL document CHEMBL4014309, “Development of an Acrylate Derivative Targeting the NLRP3 Inflammasome for the Treatment of Inflammatory Bowel Disease” (J Med Chem, 2017):
# Activity calls are given as the source filed them. The rule behind the calls is not given here.
# Legend:
# [1] = Cysteamine reactivity in PBS assessed as free compound level at pH 7.4 measured after 30 mins by DTNB reagent based RP-UHPLC analysis
# Method in brief: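 The compound was reacted with excess cysteamine in pH 7.4 phosphate buffer with CH3CN cosolvent at 37 °C. Remaining compound was followed by UHPLC over 4 h, sampled at 30 min, 60 min and 4 h, and expressed as percent of starting concentration.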
# [2] = molecular target: NACHT, LRR and PYD domains-containing protein 3 (Homo sapiens) (UniProt Q96P20); assay: Inhibition of NLRP3 in PMA-differentiated and LPS-primed human THP1 cells assessed as decrease in ATP-induced pyroptosis measured as LDH activity at 10 uM preincubated for 1 hr followed by ATP addition measured after 1 hr by colorimetric assay relative to control
# Method in brief: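 THP-1 cells were PMA-differentiated and LPS-primed, then pretreated with vehicle or compound (10 µM, 1 h). Pyroptosis was triggered with ATP (5 mM). LDH in supernatant was measured colorimetrically 1 h after ATP and expressed as percent decrease versus vehicle, mean ± SEM of ≥3 experiments.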
# [3] = molecular target: NACHT, LRR and PYD domains-containing protein 3 (Homo sapiens) (UniProt Q96P20); assay: Inhibition of recombinant YFP-tagged NLRP3 (unknown origin) expressed in HEK293 cells co-expressing luciferase assessed as reduction in nigericin-induced intracellular K+ decrease-mediated conformational changes in protein at 10 to 100 uM measured after 24 hrs by BRET assay; format: cell-based
# Method in brief: (§1)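 HEK293 cells stably expressing YFP-NLRP3-Luc were grown in DMEM with 10% FCS, plated on poly-L-lysine, and exposed to compound or vehicle (15 h per methods; 24 h per figure legend). Cells were washed, then BRET was read after adding coelenterazine-H (5 µM). Kinetics used nigericin (10 µM) in vehicle or high-K+ (140 mM) buffer. Slopes of three phases were taken; mean ± SEM, n = 5–12.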
# [4] = molecular target: NACHT, LRR and PYD domains-containing protein 3 (Homo sapiens) (UniProt Q96P20); assay: Inhibition of recombinant YFP-tagged NLRP3 (unknown origin) expressed in HEK293 cells co-expressing luciferase assessed as initial conformational changes in protein by measuring increase in nigericin-induced decrease in intracellular K+ level at 10 to 100 uM measured after 24 hrs by BRET assay; format: cell-based; method in brief: as §1
# [5] = molecular target: NACHT, LRR and PYD domains-containing protein 3 (Homo sapiens) (UniProt Q96P20); assay: Irreversible inhibition of His-FLAG- tagged NLRP3-ATPase (unknown origin) at 100 uM preincubated for 55 mins followed by ATP addition measured after 40 mins by ADP-Glo assay
# Method in brief: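 His-FLAG NLRP3 (105 ng/well) captured on anti-FLAG-coated, BSA-blocked wells for 3 h at 4 °C. Compound (100 µM final, 2% DMSO) preincubated 55 min at 37 °C. Wells were washed three times (or not washed), then ATP (250 µM) was added for 40 min at 37 °C. ADP was read by ADP-Glo. Equal protein loading was checked by anti-His ELISA.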
# [6] = Solubility of the compound in PBS at 1.56 mg […] and pH 7.4 after 24 hrs by UHPLC-MS analysis; format: physicochemical
# Jejunum = assay: Drug metabolism in Sprague-Dawley rat jejunum assessed as 2-(2-chlorobenzyl)acrylic acid level at 12.5 mg as suspension in olive oil measured after 2 hrs by UHPLC-M; format: ADME, tissue-based; conditions: in vivo
# Liver = assay: Drug metabolism in Sprague-Dawley rat liver microsomes assessed as formation of 2-(2-chlorobenzyl)acrylic acid at 100 uM up to 2 hrs in absence of NADPH by UHPLC-MS analysis; format: ADME, microsome
# Rattus norvegicus [7] = assay: Antiinflammatory activity in DNBS-induced Sprague-Dawley rat colitis model assessed as reduction in DNBS-induced spleen weight increase by measuring increase in spleen weight at 50 mg/kg/day, ig administered as suspension in olive oil for 6 days simulatneously with 6 days of DNBS-challenge measured daily during compound dosing (reference value: 39.3%); format: functional; set-up: scale not given: the % may be the effect or the level left
# Method in brief: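 Spleen weight was used as an index of systemic inflammation. Rats had intrarectal DNBS (15 mg/0.25 mL 50% ethanol) and 6 days of intragastric dosing: 1 mg/kg/day in 1% methylcellulose, or 12.5–50 mg/kg/day in 0.2 mL olive oil. The spleen was weighed at sacrifice and expressed as percent increase versus control, n = 10.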
# Rattus norvegicus [8] = assay: Antiinflammatory activity in DNBS-induced Sprague-Dawley rat colitis model assessed as DNBS-induced decrease in colonic length at 25 mg/kg/day, ig administered as suspension in olive oil for 6 days simulatneously with 6 days of DNBS-challenge (reference value: -34.4%); format: functional; set-up: scale not given: the % may be the effect or the level left
# Rattus norvegicus [9] = assay: Antiinflammatory activity in DNBS-induced Sprague-Dawley rat colitis model assessed as DNBS-induced decrease in colonic length at 50 mg/kg/day, ig administered as suspension in olive oil for 6 days simulatneously with 6 days of DNBS-challenge (reference value: -34.4%); format: functional; set-up: scale not given: the % may be the effect or the level left
# Rattus norvegicus [10] = assay: Anti-inflammatory activity in DNBS-induced Sprague-Dawley rat colitis model assessed as reduction in DNBS-induced increase in MPO levels in colon at 12.5 to 50 mg/kg/day, ig for 6 days simulatneously with 6 days of DNBS-challenge by ELISA; format: functional, organism-based
# Method in brief: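 DNBS colitis (15 mg intrarectal in 50% ethanol) was treated by the intragastric route for 6 days from induction (1 mg/kg/day in 1% methylcellulose, or 12.5–50 mg/kg/day in olive oil). Colonic samples (30 mg) were taken adjacent and distal to the necrotic area, homogenized, and assayed for MPO by ELISA. Results are ng MPO per mg tissue, mean ± SEM, n = 10.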
# Rattus norvegicus [11] = assay: Anti-inflammatory activity in DNBS-induced Sprague-Dawley rat colitis model assessed as reduction in DNBS-induced IL-1beta levels in colon administered ig for 6 days simulatneously with 6 days of DNBS-challenge by ELISA; format: functional
# Rattus norvegicus [12] = assay: Anti-inflammatory activity in DNBS-induced Sprague-Dawley rat colitis model assessed as DNBS-induced IL-1beta levels in colon at 12.5 mg/kg/day, ig for 6 days simulatneously with 6 days of DNBS-challenge by ELISA (reference value: 22.3 +/- 2.9 ng/mg); format: functional
# Rattus norvegicus [13] = assay: Anti-inflammatory activity in DNBS-induced Sprague-Dawley rat colitis model assessed as DNBS-induced IL-1beta levels in colon at 50 mg/kg/day, ig for 6 days simulatneously with 6 days of DNBS-challenge by ELISA (reference value: 22.3 +/- 2.9 ng/mg); format: functional
# [14] = molecular target: NACHT, LRR and PYD domains-containing protein 3 (Homo sapiens) (UniProt Q96P20); assay: Inhibition of recombinant human NLRP3 ATPase assessed as hydrolysis of ATP preincubated for 15 mins followed by addition of ATP measured after 40 mins by ADP-Glo assay
# Method in brief: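 Human recombinant NLRP3 (0.105 µg) in 20 mM Tris-HCl pH 7.8, 133 mM NaCl, 20 mM MgCl2, 3 mM KCl, 0.56 mM EDTA, 0.5% DMSO. Compound (100 or 50 µM) was preincubated 15 min at 37 °C, then ATP (250 µM) was added for 40 min at 37 °C. ADP was read by ADP-Glo luminescence. Result is % inhibition vs vehicle; mean ± SEM, ≥3 experiments.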
# Rattus norvegicus [15] = assay: Toxicity in Sprague-Dawley rat at 50 mg/kg/day, ig; format: organism-based; conditions: in vivo, po
# Method in brief: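 Rats received intrarectal DNBS (15 mg in 0.25 mL 50% ethanol) or none. Dosing was intragastric for 6 days from induction: compound 12.5–50 mg/kg/day in 0.2 mL olive oil, or dexamethasone 1 mg/kg/day in 0.2 mL 1% methylcellulose. Body weight change was recorded at end; n = 10, mean ± SEM.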
# Chain of NACHT, LRR and PYD domains-containing protein 3 (Homo sapiens) (Q96P20 whole entry, the tested form may be a part): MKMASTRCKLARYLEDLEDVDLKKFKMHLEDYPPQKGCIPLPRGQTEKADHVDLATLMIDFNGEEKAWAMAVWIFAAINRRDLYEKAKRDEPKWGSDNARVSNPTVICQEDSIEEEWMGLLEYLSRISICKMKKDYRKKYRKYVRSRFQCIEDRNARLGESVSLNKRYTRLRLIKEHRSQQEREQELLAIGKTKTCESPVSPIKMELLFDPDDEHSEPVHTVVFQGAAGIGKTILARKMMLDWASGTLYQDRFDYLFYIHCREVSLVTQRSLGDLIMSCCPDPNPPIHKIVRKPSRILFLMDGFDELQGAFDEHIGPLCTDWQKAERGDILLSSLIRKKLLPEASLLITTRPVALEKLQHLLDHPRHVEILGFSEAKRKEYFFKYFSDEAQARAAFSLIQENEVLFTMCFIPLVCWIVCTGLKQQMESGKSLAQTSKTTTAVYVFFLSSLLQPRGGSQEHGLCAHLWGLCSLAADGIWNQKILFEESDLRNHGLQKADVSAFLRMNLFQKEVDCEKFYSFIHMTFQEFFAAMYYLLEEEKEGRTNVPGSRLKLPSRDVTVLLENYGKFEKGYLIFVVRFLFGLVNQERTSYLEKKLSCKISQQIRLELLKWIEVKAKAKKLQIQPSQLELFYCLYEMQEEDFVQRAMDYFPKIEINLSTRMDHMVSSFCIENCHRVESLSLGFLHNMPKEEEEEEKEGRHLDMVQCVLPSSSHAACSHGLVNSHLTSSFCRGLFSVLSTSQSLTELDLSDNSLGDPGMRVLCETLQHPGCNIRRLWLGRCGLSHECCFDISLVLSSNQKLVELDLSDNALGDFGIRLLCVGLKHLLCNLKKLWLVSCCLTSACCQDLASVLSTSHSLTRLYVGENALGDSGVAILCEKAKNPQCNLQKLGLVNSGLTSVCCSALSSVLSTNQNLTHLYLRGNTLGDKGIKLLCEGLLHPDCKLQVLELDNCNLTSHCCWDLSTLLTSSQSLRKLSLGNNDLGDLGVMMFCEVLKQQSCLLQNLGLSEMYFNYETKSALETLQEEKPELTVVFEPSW
compound,measurement,setting,value
C=C(Cc1ccccc1Cl)C(=O)OCC,Stability,[1],89.4%
same,inhibition,[2],33.6%
same,inhibition,[3],Active
same,inhibition,[4],inactive
same,inhibition,[5],45%
same,solubility at 24 h,[6],6 µg/mL
same,Drug metabolism,Jejunum,Metabolite_Detected
same,Drug metabolism,Liver,Metabolite_Detected
same,Activity,Rattus norvegicus [7],4.8%
same,Activity,Rattus norvegicus [8],-13%
same,Activity,Rattus norvegicus [9],-8%
same,Activity,Rattus norvegicus [10],Active
same,Activity,Rattus norvegicus [11],Dose-dependent effect
same,Activity,Rattus norvegicus [12],16.4 ng/mg
same,Activity,Rattus norvegicus [13],6.6 ng/mg
same,inhibition,[14],Dose-dependent effect
same,Activity,Rattus norvegicus [15],Non-Toxic
